What was measured:
[1] = target: T1, Adrenergic receptor alpha-2 (Rattus norvegicus, UniProt P22086+P19328+P22909); test: Binding affinity to alpha-2 adrenergic receptor by displacement of [3H]clonidine; type: protein assay
T1 sequence (P22086 whole entry): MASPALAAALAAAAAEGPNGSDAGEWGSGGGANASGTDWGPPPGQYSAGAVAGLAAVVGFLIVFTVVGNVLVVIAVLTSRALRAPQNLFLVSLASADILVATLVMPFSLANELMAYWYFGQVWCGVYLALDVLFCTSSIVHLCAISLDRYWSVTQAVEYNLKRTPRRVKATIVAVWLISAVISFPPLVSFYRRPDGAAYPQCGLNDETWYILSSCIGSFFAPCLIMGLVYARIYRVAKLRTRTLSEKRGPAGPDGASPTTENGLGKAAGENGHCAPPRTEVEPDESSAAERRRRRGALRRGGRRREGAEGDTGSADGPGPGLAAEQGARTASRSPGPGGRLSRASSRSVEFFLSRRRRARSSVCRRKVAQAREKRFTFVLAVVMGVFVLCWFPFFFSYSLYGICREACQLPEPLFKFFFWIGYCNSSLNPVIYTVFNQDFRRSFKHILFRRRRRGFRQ
T1 sequence (P19328 whole entry): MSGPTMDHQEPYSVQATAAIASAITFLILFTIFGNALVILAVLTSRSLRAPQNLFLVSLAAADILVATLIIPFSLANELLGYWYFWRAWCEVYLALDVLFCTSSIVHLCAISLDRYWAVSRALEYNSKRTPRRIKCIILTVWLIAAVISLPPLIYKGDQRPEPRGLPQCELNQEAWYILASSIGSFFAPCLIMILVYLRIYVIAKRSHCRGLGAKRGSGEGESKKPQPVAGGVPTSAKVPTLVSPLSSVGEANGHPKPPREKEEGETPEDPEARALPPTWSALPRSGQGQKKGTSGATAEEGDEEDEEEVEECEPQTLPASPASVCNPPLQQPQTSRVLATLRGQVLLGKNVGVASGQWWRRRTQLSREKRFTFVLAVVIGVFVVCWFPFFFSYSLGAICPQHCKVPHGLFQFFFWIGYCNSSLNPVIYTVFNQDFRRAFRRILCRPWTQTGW
T1 sequence (P22909 whole entry): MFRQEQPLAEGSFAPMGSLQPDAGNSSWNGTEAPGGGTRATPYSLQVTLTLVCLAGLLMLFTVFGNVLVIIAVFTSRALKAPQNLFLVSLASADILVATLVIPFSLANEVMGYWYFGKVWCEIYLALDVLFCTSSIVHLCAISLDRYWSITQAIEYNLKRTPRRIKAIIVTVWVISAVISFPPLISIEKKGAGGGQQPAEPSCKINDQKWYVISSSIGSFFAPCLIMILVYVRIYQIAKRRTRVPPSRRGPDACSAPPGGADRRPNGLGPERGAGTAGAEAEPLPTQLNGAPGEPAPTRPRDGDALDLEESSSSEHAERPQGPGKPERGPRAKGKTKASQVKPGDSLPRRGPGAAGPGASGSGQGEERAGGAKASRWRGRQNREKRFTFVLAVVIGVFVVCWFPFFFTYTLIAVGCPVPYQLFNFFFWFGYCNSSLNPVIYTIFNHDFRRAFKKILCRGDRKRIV
Procedure, shortened: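 Male Sprague Dawley rat cortex homogenized, washed thrice by centrifugation in 50 mM Tris/HCl pH 7.7. Incubated with [3H]clonidine (final 2.0 nM) and varied inhibitor concentrations, 25 °C 30 min; GF/B filtration, scintillation counting. Nonspecific binding with 2 uM phentolamine. IC50 by log-probit analysis, converted to Ki via Cheng–Prusoff (Hill coefficients near one).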

[2] = Selectivity ratio (alpha2/PNMT)
[3] = target: T2, Phenylethanolamine N-methyltransferase (Bos taurus, UniProt P10938); test: Ability to inhibit phenylethanolamine N-methyl-transferase (PNMT)
T2 sequence (P10938 whole entry): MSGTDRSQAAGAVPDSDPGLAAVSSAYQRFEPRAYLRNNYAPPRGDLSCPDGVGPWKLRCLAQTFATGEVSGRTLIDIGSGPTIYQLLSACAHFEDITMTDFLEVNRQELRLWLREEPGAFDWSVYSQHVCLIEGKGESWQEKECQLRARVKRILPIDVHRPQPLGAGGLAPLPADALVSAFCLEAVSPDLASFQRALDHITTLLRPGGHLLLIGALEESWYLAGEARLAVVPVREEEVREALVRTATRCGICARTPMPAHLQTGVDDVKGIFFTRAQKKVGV

SMILES | Ki [1] | Selectivity [2] | Ki [3]
O=[N+]([O-])c1ccc2c(c1)CNCC(F)C2 (stereo not given) | 510 µM | 940 | 540 nM
FC1CNCc2cc(Br)ccc2C1 (stereo not given) | 49 µM | 130 | 390 nM
Clc1ccc2c(c1Cl)CNCC2 |  | 0.095 | 
NS(=O)(=O)c1ccc2c(c1)CNC(CO)C2 (stereo not given) |  | 4100 | 
N#Cc1ccc2c(c1)CNCC(F)C2 (stereo not given) | 100 µM | 77 | 1300 nM
N#Cc1ccc2c(c1)CNC(CF)C2 (stereo not given) |  | 420 | 
FCC1Cc2ccc(Br)cc2CN1 (stereo not given) |  | 10 | 
O=[N+]([O-])c1ccc2c(c1)CNCC(O)C2 (stereo not given) | 680 µM | 130 | 5300 nM
O=[N+]([O-])c1ccc2c(c1)CNCC2CF (stereo not given) | 35 µM | 17 | 2100 nM
NS(=O)(=O)c1ccc2c(c1)CNC(CF)C2 (stereo not given) |  | 1000 | 
O=[N+]([O-])c1ccc2c(c1)CNC(CF)C2 (stereo not given) |  | 140 | 
COc1ccc2c3c([nH]c2c1)C=NCC3 |  | 4.4 | 
FC1CNCc2ccccc2C1 (stereo not given) | 93 µM | 47 | 2000 nM

Source: ChEMBL document CHEMBL1134455, “Synthesis and evaluation of 4-fluoro-8-substituted-2,3,4,5-tetrahydro-1H-2-benzazapines as selective inhibitors of phenylethanolamine N-methyltransferase versus the alpha(2)-adrenoceptor” (J Med Chem, 2001)
